The nature of test [1]: In vitro inhibition of lymphocyte activated CD25 antigens induced by monoclonal antibody. The format is functional, Homo sapiens. Summed up: (§1)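 Human PBMC from healthy donors, separated on Ficoll-Hypaque, at 10⁶ cells/mL in RPMI 1640 with 10% FBS. Cells were incubated with test compounds and stimulated with an optimal concentration of anti-CD3 mAb OKT3 for 24 h at 37 °C in 5% CO₂. CD2, CD25 and CD71 were read by immunofluorescence staining and flow cytometry. IC50 values came from at least two experiments, which differed by less than 10%.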

The nature of test [2]: In vitro inhibition of lymphocyte activated CD2 antigens induced by monoclonal antibody. The format is functional, Homo sapiens. The gist of the method: as §1
Test [3] is described as follows: In vitro inhibition of lymphocyte activated CD71 antigens induced by monoclonal antibody. The format is functional, Homo sapiens. The gist of the method: as §1
The species named for test [4] is Mus musculus. Nature of the test: The compound was tested for in vitro mixed lymphocyte reaction. It is filed as functional, organism-based. Summed up:
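Bidirectional murine MLR using BALB/c and DBA/2 splenocytes isolated on Ficoll-Hypaque. 5×10⁴ cells of each strain were cocultured in triplicate for 96 h with serial dilutions of compound (20 mM DMSO stock), with DMSO-matched controls. Medium was RPMI 1640 with 5% FBS. [³H]thymidine (1 µCi) was added for the last 18 h. IC50 is 50% inhibition of proliferation versus untreated cultures; at least three experiments.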

A short description of test [5]: In vitro inhibition of expression of lymphocyte activated CD25 antigens induced by monoclonal antibody. Conditions: Homo sapiens. The format is functional. The gist of the method:
as §1

Test [6] has as its system Mus musculus. The experiment in a line: Inhibition of paw edema formation in mouse after an peroral dose of 10 mg/kg; Thickness of paw =2.45+/-0.14 mm. It is filed as functional. Particulars: route oral.
Test [7] in a line: In vitro inhibition of expression of lymphocyte activated CD2 antigens induced by monoclonal antibody. The format is functional. Particulars: Homo sapiens. The gist of the method:
as §1

Test [8] is described as follows: In vitro inhibition of expression of lymphocyte activated CD71 antigens induced by monoclonal antibody. It is filed as functional. Conditions: Homo sapiens. Summed up: as §1
In test [9] the test system is Mus musculus. Nature of the test: Inhibition of paw edema formation in mouse after an ip dose of 10 mg/kg; Thickness of paw = 2.38+/-0.07 mm. Conditions: route intraperitoneal. It is filed as functional.
Test [10] is filed under the species Mus musculus. The experiment in a line: animal or person. Conditions: ip, read-out: Inhibition.
The species entered for test [11] is Mus musculus. The experiment in a line: animal or person. Particulars: ip, read-out: Inhibition. The source holds these as a separate data set.

Bounds are passed on as bounds.

As usually defined, the IC50 is the point on the concentration scale where inhibition reaches its midpoint.

Take `CC(O)=C(C(=O)Nc1ccc(C(F)(F)F)cc1)C(=O)Nc1ccc(C(F)(F)F)cc1`: the IC50 in test [1] came out at 18.4 µM; in [2] it was 15.3 µM; in test [3] it was 18.8 µM; in the test filed under Mus musculus [4] it was 11.9 µM.

With `CCO/C(O)=C(/C(C)=O)C(=O)Nc1ccc(C(F)(F)F)cc1`, the IC50 in test [1] turned out to be 96.4 µM; in test [2], 90.8 µM; in test [3] it was 78.1 µM; in the test filed under Mus musculus [4], 71.6 µM.

Regarding `O=C1CCCC(O)=C1C(=O)Nc1ccc(C(F)(F)F)cc1`, the half-inhibitory concentration (IC50) in test [1] stood at 2.9 µM; in [2], 2.9 µM; in test [3], 11 µM; in the test listed under Mus musculus [4], 1.25 µM.

Regarding `Cc1oncc1C(=O)Nc1ccc(C(F)(F)F)cc1` [LEFLUNOMIDE], the IC50 is 130 µM in test [5], 126 µM in test [7], above 100 µM in test [8] and 9.6 µM in the test filed under Mus musculus [4]. The compound further came in with an inhibition in vivo at 10 mg/kg in the test on Mus musculus [6] of 45%.

Take `O=C1COC(O)=C1C(=O)Nc1ccc(C(F)(F)F)cc1`: the half-inhibitory concentration (IC50) in test [1] is above 100 µM; in [2] it was 95.4 µM; in [3] it was above 100 µM; in the test filed under Mus musculus [4] it was 45.9 µM.

In the case of `C/C(O)=C(\C#N)C(=O)Nc1ccc(C(F)(F)F)cc1` [TERIFLUNOMIDE], the half-maximal inhibitory concentration (IC50) came to 89.9 µM in [1], 50.9 µM in [2], 74.6 µM in test [3] and 41.3 µM in the test listed under Mus musculus [4].

Regarding `O=C(Nc1ccc(C(F)(F)F)cc1)c1ccccc1O`, the IC50 in test [1] was found to be 2.4 µM; in [2], 3 µM; in test [3] it was 4.4 µM; in the test filed under Mus musculus [4] it was 1.65 µM. This compound also displayed an inhibition in vivo at 10 mg/kg in the test with Mus musculus [9] of 43%.

`O=C1CCC(O)=C1C(=O)Nc1ccc(C(F)(F)F)cc1`: the IC50 in [1] came out at 14.8 µM; in [2] it was 13.8 µM; in [3], 66.5 µM; in the test filed under Mus musculus [4], 3.4 µM.

Turning to `C/C=C/C[C@@H](C)[C@@H](O)[C@H]1C(=O)N[C@@H](CC)C(=O)N(C)CC(=O)N(C)[C@@H](CC(C)C)C(=O)N[C@@H](C(C)C)C(=O)N(C)[C@@H](CC(C)C)C(=O)N[C@@H](C)C(=O)N[C@H](C)C(=O)N(C)[C@@H](CC(C)C)C(=O)N(C)[C@@H](CC(C)C)C(=O)N(C)[C@@H](C(C)C)C(=O)N1C` [CYCLOSPORINE], in the test filed under Mus musculus [10], the inhibition in vivo at 5 mg/kg was 48%. Besides, in the test listed under Mus musculus [11], the inhibition in vivo at 50 mg/kg stood at 83%.

Values taken from ChEMBL document CHEMBL1130346, “A new rational hypothesis for the pharmacophore of the active metabolite of leflunomide, a potent immunosuppressive drug” (J Med Chem, 1997).
